Compounds with a hit are over-represented: about 1.2% of the library has one in this group of screens.
ASAP1 GAP inh: inhibitors of human ASAP1 ArfGAP activity | ASAP1-stimulated ARF1 GTP hydrolysis, GDP FP detection | hit rate 0.19% among 360,000 | Q9ULH1 | inhibition, % at 16.5 µM | AID 624377; in the data active means inhibition above about 25%;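 further: 0% = vehicle with enzyme and substrate and 100% = no enzyme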
Fh CTSL1 inh: cathepsin L1 inhibition, PFM18AAP counter-screen; recombinant F. hepatica cathepsin L1, Z-Leu-Arg-MCA fluorescence; inhibition, % at 5.96 µM; hit rate 0.49% among 300,000;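 active means inhibition above the mean of all tested compounds plus 3 SD, set per screening campaign, cut at about 17% in these data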;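 further: 0% = plate median of test compound wells and 100% = 1 µM Z-Phe-Ala-diazomethylketone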
GC-A act: GC-A (human) enzyme activation; P16066; HEK293 GC-A cells, cGMP TR-FRET, EC30 ANP; 0% at EC30 ANP, 100% saturating ANP; activation, % at 10 µM; hit rate 0.14% among 370,000; AID 1671463; in the data active means activation above about 40%
HCV core dimer: HCV core protein dimerization inhibition; inhibition, % at 5 µM; hit rate 0.33% among 300,000; TR-FRET GST/Flag-core106 dimerization, 1536-well; AID 1899;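 active means inhibition above the mean of all tested compounds plus 3 SD, set per screening campaign, cut at about 45% in these data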
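Material: GST/Flag-tagged HCV core106 proteins. Incubation: 4 h, 22.5 °C incubation. Read-out basis: inhibition (%) from 671 over 617 nm ratio. Measured by: TR-FRET, excitation 340 nm, emission 617 and 671 nm.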
ARFGAP1 inh: rat ARFGAP1 inhibition. Q62848. Arfgap1-stimulated ARF1 GTP hydrolysis, GDP FP detection. inhibition, % at 16.5 µM. hit rate 0.26% among 360,000;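 active means inhibition above a per-plate limit, mean inhibition of low control wells plus 3 SD, cut at about 25% in these data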;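 further: 0% = DMSO wells with enzyme and 100% = wells lacking Arfgap1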
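Material: truncated rat Arfgap1 GAP domain; Incubation: compound-enzyme preincubation 20 min, reaction 120 min, detection 60 min, 25 °C; Read-out: percent inhibition of Arfgap1-stimulated GTP hydrolysis; Technique: FP, GDP Alexa 633 tracer displaced from anti-GDP antibody, 620/688 nm; Controls: No-Arfgap1 wells (100%) versus DMSO full-reaction wells (0%); Replication: single well per compound.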
GC-B act: GC-B (human) receptor activation. activation, % at 10 µM. HEK293-GC-B cells, CNP EC30, cGMP TR-FRET; 0% at EC30 CNP, 100% saturating CNP. P20594. hit rate 0.11% among 370,000;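 active means activation at 10 µM reaching about 35% in either raw or pattern-adjusted values, limit read from the data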
* = called active by the depositor; x = no result shown.

SMILES	ASAP1 GAP inh	Fh CTSL1 inh	GC-A act	HCV core dimer	ARFGAP1 inh	GC-B act
O=C(O)CCc1ccc(-c2ccc(Br)cc2)o1	-14	-5	44*	13	7	3
Cc1ccc(Nc2cnn(C34CC5CC(CC(CC(=O)O)(C5)C3)C4)c(=O)c2Cl)cc1C	-13	5	-4	0	0	4
CCN(CC)CCN(C(=O)CCS(=O)(=O)c1ccccc1)c1nc2cc(C)cc(C)c2s1	3	34*	-16	-6	12	-17
CC(=O)c1ccc(NC(=O)c2ccc3nc(-c4ccco4)c(-c4ccco4)nc3c2)cc1	x	-2	x	78*	x	x
COc1ccccc1NS(=O)(=O)c1ccc(Cl)c(NC(=O)C(C)N2C(=O)c3ccccc3C2=O)c1 (stereo not given)	4	25*	-3	7	6	3
CCOc1ccc(CC(=O)NCC2(N3CCCCC3)CCCCC2)cc1	9	6	1	4	3	1
O=C1Nc2ccccc2SC(c2ccccc2)C1O (stereo not given)	12	-2	-4	83*	3	1
COC(=O)c1ccc2nc(-c3ccccc3)c(Cc3ccccc3)n2c1	2	x	20	x	-11	27
C=C(CCC(=O)c1ccccc1)C(=O)c1ccccc1	11	41*	-26	-3	-1	-21
C/C(Cl)=C\Cn1c(Nc2ccccc2)nc2c1c(=O)n(C)c(=O)n2C	4	2	62*	7	0	55*
CCOc1ccccc1-n1nnnc1SCC(=O)NC(=O)Cc1ccccc1	-2	x	0	x	-3	0
COC(=O)c1ccccc1NC(=O)c1ccc(Cn2cc(Cl)cn2)o1	-3	2	-6	2	-4	-7
Cc1nc2nc[nH]n2c(=O)c1NS(=O)(=O)c1ccc(F)cc1	2	0	1	-2	-6	-1
COc1cc(-c2ccc(N3C(c4ccsc4)=Cc4ccc(F)cc4C3c3c[nH]c4ccc(C#N)cc34)cc2)cc(OC)c1OC (stereo not given)	14	x	5	x	8	3
CCCOc1ccc(/C=N/Nc2ccc(C(=O)O)cc2)c(OCCC)c1	-14	x	-4	x	-3	-4
COc1ccc(-c2ccc(CCC(=O)O)o2)cc1	12	6	1	3	2	-3
CCOc1cc(S(=O)(=O)Nc2cc(C)cc(C)c2)ccc1Cl	2	2	-3	3	14	47*
CCN(CC)S(=O)(=O)c1ccc(N2CCCC2)c(NC(=O)CC(C)(C)C)c1	1	20*	0	-2	0	1
CCOC(=O)C(C)Oc1cccc2c(=O)n(CC(=O)N3CCCc4ccccc43)ccc12 (stereo not given)	7	-1	-1	4	2	2
NC(=O)NCCC1=CCCCC1	3	-2	0	-3	-13	1
CCC(=O)c1ccc(Oc2ccc(C(=O)c3ccc(C)cc3)cc2[N+](=O)[O-])cc1	3	-1	-1	12	2	4
COc1cc(C(=O)NC(C)c2ccc(-n3ccnc3)cc2)cc(OC)c1C (stereo not given)	0	-2	-26	4	5	-11
Cc1ccc(OCC(=O)N/N=C/C=C/c2ccco2)cc1	-9	3	-2	67*	-4	-3
COc1cccc2cc(-c3nc(-c4cccs4)cs3)c(=O)oc12	-10	1	9	51*	3	-5
NC(=O)C1(Nc2ccc(-c3ccc(Br)cc3)cc2)CCCC1	0	x	52*	x	-5	-4
SMILES	ASAP1 GAP inh	Fh CTSL1 inh	GC-A act	HCV core dimer	ARFGAP1 inh	GC-B act
Cc1cccc(Cn2nnc3c2C(=O)c2ccccc2C3=O)c1	-2	19*	-12	21	6	-3
CCOC(=O)c1sc(NC(=O)Cn2nnc3sc4c(c3c2=O)CCC(C(C)(C)C)C4)nc1C (stereo not given)	-6	-1	-3	46*	-4	3
CCCCCCC(O)(c1ccc(OC)cc1)C(CN1CCOCC1)c1ccccc1 (stereo not given)	-1	x	-57	x	-5	-15
CN(Cc1ccc(OC(F)F)cc1)C(=O)C1CCN(S(=O)(=O)c2ccc3c(c2)OCCO3)CC1	11	x	-3	x	13	-1
O=c1[nH]c(CN2CCN(C/C=C/c3ccccc3)CC2)nc2cc(Cl)ccc12	8	-3	3	1	10	-11
CCc1ccc(NC(=O)c2ccc3c(c2)C(=O)N(Cc2ccco2)C3=O)cc1	5	3	-4	56*	-1	-6
COc1ccc(C(CNC(=O)CSc2ccc(Br)cc2C)N2CCOCC2)cc1 (stereo not given)	17	24*	-7	1	4	-15
Cc1oc(=O)c(NC(=O)c2cccc(Cl)c2)cc1C(=O)c1ccccc1	-19	55*	6	5	-2	-1
CC(C)(C)c1nnc2sc(SCC(=O)c3ccccc3)nn2c1=O	-5	12	-2	-4	2	-1
O=C(NC(=S)N1CCOCC1)c1cn(-c2ccccc2)nc1-c1ccc(F)cc1	-8	x	-4	x	-3	-2
CC(C)(C)C(=O)Cn1ncc(Br)c(Br)c1=O	7	x	62*	x	1	1
CC(C)c1ccc(Nc2nnc(SC3CCOC3=O)s2)cc1 (stereo not given)	1	-3	65*	-1	-2	14
C=CCn1c(-c2ccccc2OC)n[nH]c1=S	-4	-1	-1	3	-8	-1
Cc1cccc(N=C2NC(=O)/C(=C/C=C/c3ccco3)S2)c1C	4	3	-9	59*	0	-1
Cc1cccc(CSc2cn(CC(=O)N3CCOCC3)c3ccccc23)c1	1	3	-6	4	-2	3
Cc1cc(C)nc(NC(=O)/C=C/c2ccc(Cl)cc2Cl)c1	1	19*	-4	-1	9	-27
CC1=C(C(=O)Nc2ccccc2)C(c2ccc(C)o2)N2C(=O)CSC2=N1 (stereo not given)	1	-1	-9	1	-6	5
COC(=O)CN1C(=O)[C@H]2[C@@H](/C=C/c3ccccc3)N3C(=O)CN(Cc4ccc(-c5ccccc5)cc4)C(=O)[C@@]3(C)[C@H]2C1=O	-4	x	14	x	-22	3
CC(=O)Nc1ccc(C(=O)N2CCOCC2c2cc(C(=O)NCc3ccccc3)no2)cc1 (stereo not given)	1	x	1	x	24	-3
NS(=O)(=O)c1ccc2c(c1)C1C=CCC1C(C1CC=CCC1)N2 (stereo not given)	18	3	-4	65*	7	0

High-throughput results deposited in PubChem BioAssay by several laboratories.
